From PubChem BioAssay
This is a sample that favours compounds with a hit; in the whole collection about 4.6% have one here.
FAS-TE inh: FAS thioesterase domain inhibitors, primary screen, biochemical, fluorescence intensity, uHTS; Fatty acid synthase (Homo sapiens), P49327; recombinant FAS-TE, OMFH fluorogenic substrate, fluorescence endpoint; inhibition, % at 15 µM; AID 602261, 2012; 0.67% of 360,000 active;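 active = compounds whose normalised, plate-corrected inhibition of enzyme fluorescence in the single-dose primary screen is 50% or more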;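 also: 0% = DMSO with enzyme and 100% = substrate without enzyme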
UCH37 inh: inhibitors of human UCH37 deubiquitinase, primary screen, biochemical, Ub-AMC cleavage, fluorescence; purified proteasome/UCH37; 0.33% of 330,000 active; AID 588478, 2011; inhibition, % (concentration not given with the values); Ubiquitin carboxyl-terminal hydrolase isozyme L5 (Homo sapiens), Q9Y5K5;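 active = mean inhibition over replicate wells above about 20%, limit read from the data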;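 also: 0% = compound-free wells with enzyme and 100% = wells lacking proteasome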
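Assay system: Proteasome-bound UCH37. Buffer or medium: pH 7.4 Tris-HCl (50 mM) with ovalbumin, ATP-MgCl2, DTT. Incubation: 30 min preincubation with enzyme, 25 min cleavage at room temperature. Measured by: fluorescence, ex 355 nm, em 460 nm. Read-out basis: percent inhibition. Control set: wells without proteasome as full block, compound-free enzyme plus substrate as uninhibited.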
HDAC3 inhib: HDAC3 deacetylase inhibitors, primary screen, biochemical, fluorescence, cell-free homogeneous; 0.15% of 320,000 active; Histone deacetylase 3 (Homo sapiens), O15379; recombinant HDAC3, fluorogenic peptide/trypsin coupled; inhibition, % at 8.3 µM; in the data active = inhibition above about 26%, passing the limit was not always enough; inconclusive = no clear call, values can overlap the other calls
Rtt109 Vps75: inhibitors of C. albicans Rtt109/Vps75 HAT, primary screen, biochemical, ThioGlo CoA-SH fluorescence, plate reader. Histone acetyltransferase RTT109 (Candida albicans (strain SC5314 / ATCC MYA-2876)), …. purified Rtt109/Vps75, 4 h. inhibition, % at 34.9 µM. 0.16% of 330,000 active;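 active = inhibition of at least 50% in every replicate; inconclusive = best replicate reaches 50% inhibition but some replicates fall short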
ALR H2O2 inh: inhibitors of human ALR sulfhydryl oxidase, primary screen, biochemical, H2O2 detection, HRP-luminol luminescence, single point; FAD-linked sulfhydryl oxidase ALR (Homo sapiens), P55789; purified ALR, DTT oxidation; inhibition, % (test concentration not listed); 3.8% of 290,000 active; AID 485317, 2010;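 active = mean replicate inhibition above about 79%, with every replicate also reaching it, limit read from the data; inconclusive = only one of the two criteria met; inactive = mean below limit and not every replicate reaching it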
PfM18AAP inh: PfM18AAP inhibitors, malaria aminopeptidase, primary screen, biochemical, QFRET, recombinant enzyme; M18 aspartyl aminopeptidase (Plasmodium falciparum 3D7); H-Glu-NHMec fluorogenic cleavage; inhibition, % at 7.35 µM; 1.2% of 290,000 active; AID 1822, 2009;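 active = inhibition above the campaign mean inhibition over all tested compounds plus 3 SD, cut at about 28% in these data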;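 also: 0% = plate median of test compound wells and 100% = 2 mM ZnCl2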
Numbers without * were called inactive; ? = inconclusive; nt = no result given.

SMILES	FAS-TE inh	UCH37 inh	HDAC3 inhib	Rtt109 Vps75	ALR H2O2 inh	PfM18AAP inh
COc1cccc(-c2c(C(=O)NN=Cc3ccsc3)nnn2-c2nonc2N)c1	nt	5	nt	nt	nt	nt
Cc1cc(C)nc(SCC(=O)Nc2ccc(S(=O)(=O)Nc3onc(C)c3C)cc2)n1	-5	5	-1	20	94*	-1
CC(=O)SC1CC(=O)N(c2c(C)cccc2C)C1=O (stereo unspecified)	-3	3	2	7	nt	-26
O=C(O)C(=O)Nc1ncn[nH]1	-9	nt	nt	nt	nt	nt
O=C(O)CCc1[nH]c2ccccc2c1Sc1ccccc1	1	5	9	2	99*	9
O=Cc1ccccc1-n1cccn1	-6	0	-3	-3	nt	4
Cc1ccc(C(=O)O/N=C(\c2ccccc2)c2ccncc2)cc1	8	nt	36*	-5	-2	2
O=C(NN=C/C(Cl)=C/c1ccccc1)c1ccco1	nt	12	nt	nt	nt	nt
O=C(CCc1ccccc1)NN=Cc1cccc(O)c1	nt	3	nt	nt	nt	nt
CCCC(=NNC(=O)c1ccc(OC)c(OC)c1)c1ccccc1	nt	0	nt	nt	nt	nt
COc1cc(C=NNC(=O)Cn2nc([N+](=O)[O-])cc2C)cc(Br)c1OCc1ccccc1	nt	5	nt	nt	nt	nt
Cc1cc([N+](=O)[O-])ccc1N1C(=O)c2ccc(C(=O)Nc3ccccc3C(=O)O)cc2C1=O	-10	7	8	-19	98*	2
O=C(NN=Cc1cccc(Oc2ccccc2)c1)c1cccc(Br)c1	nt	5	nt	nt	nt	nt
CC(Oc1ccc(Br)cc1)C(=O)NNC(=O)CCN1CCN(c2ccccc2)CC1 (stereo unspecified)	4	5	3	2	95*	nt
Cc1onc(-c2ccc(Cl)cc2Cl)c1-c1csc(NN=Cc2ccccc2)n1	nt	-13	nt	nt	nt	nt
COC(=O)c1cc(NCc2ccccc2F)ccc1N1CCOCC1	-1	-22	-2	8	99*	1
Cc1cccc(N2CCN(C(=O)CCN3C(=O)C4C5C=CC(C5)C4C3=O)CC2C)c1 (stereo unspecified)	-7	-3	-5	20	84*	-2
ON=Cc1cn(-c2ccccc2)nc1-c1cccnc1	nt	-1	nt	nt	nt	nt
O=C(/C=C/c1ccccc1[N+](=O)[O-])c1ccc(F)cc1	7	3	-2	12	98*	-6
Cc1ccc(C)c(OCC(=O)NN=Cc2c(C)nn(-c3ccccc3)c2Cl)c1	nt	4	nt	nt	nt	nt
COc1ccc(-c2nnc3sc(-c4ccco4)nn23)cc1OC	7	-4	3	1	99*	-6
CCn1cc(/C=C/c2cc[n+](C)cc2)c2ccccc21	-21	20*	3	-11	nt	10
